Screens (PubChem BioAssay)
Shown are actives, neighbours in structure and some others; about 2.9% of the full set was active somewhere.
OX1R antag-1: blocks the human orexin 1 receptor | inhibition, % at 6.6 µM | O43613 | 330,000 compounds, 1.8% hits | OX1R-expressing cells, FRET antagonist read-out; in the data active means inhibition mostly above about 38%, no sharp cut-off; inactive means mostly below about 40%;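 further: 0% = agonist challenge alone and 100% = reference antagonist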
Target sequence (O43613 whole entry, looked up): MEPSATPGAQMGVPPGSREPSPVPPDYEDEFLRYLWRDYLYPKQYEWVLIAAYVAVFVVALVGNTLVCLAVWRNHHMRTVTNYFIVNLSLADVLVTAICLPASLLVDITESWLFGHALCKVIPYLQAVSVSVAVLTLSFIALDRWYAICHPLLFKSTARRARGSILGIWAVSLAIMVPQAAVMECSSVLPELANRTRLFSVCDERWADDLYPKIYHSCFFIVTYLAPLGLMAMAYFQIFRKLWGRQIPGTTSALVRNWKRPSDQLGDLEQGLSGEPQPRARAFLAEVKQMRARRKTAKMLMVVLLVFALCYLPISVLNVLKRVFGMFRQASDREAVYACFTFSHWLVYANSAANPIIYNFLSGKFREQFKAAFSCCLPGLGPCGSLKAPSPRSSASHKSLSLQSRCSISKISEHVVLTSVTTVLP
CHO-K1 Ca ag: M1 agonist counterscreen hit in parental CHO-K1 cells | Fluo-8 calcium fluorescence; scaled to maximal ATP response, vehicle zero | activation, % at 3 µM | 360,000 compounds, 0.48% hits | AID 602248; in the data active means activation above about 15%;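 further: untransfected CHO-K1 host cells lacking M1 receptor as counterscreen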
M1 PAM parental: M1 PAM counterscreen hit in parental CHO-K1 cells | ATP EC20, Fluo-8 calcium fluorescence; 0% at ATP EC20, 100% at ATP max | activation, % at 3 µM | 360,000 compounds, 0.02% hits;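 active means activation above the run cutoff, the mean activation of all test compounds plus 3 SD, cut at about 40% in these data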;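 further: peak over basal fluorescence ratio in a 140 s read after ATP addition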
CHO-K1 Ca antag: counter-screen for M1 antagonists: effect in parental CHO-K1 cells. AID 602250. ATP-induced calcium, Fluo-8 fluorescence. inhibition, % at 3 µM. 360,000 compounds, 0.6% hits;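 active means inhibition above a per-plate cutoff, the plate's mean sample inhibition plus 3 SD, cut at about 24% in these data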;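 further: 0% = DMSO plus EC80 ATP and 100% = DMSO alone without ATP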
OX1R antag-2: antagonists of human orexin 1 receptor; 330,000 compounds, 0.43% hits; CHO/OX1R cells, Fluo-8 calcium fluorescence, orexin A; AID 434989; inhibition, % at 5 µM; O43613;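 active means inhibition above its plate's threshold, mean inhibition of all tested compounds on the plate plus 3 SD, cut at about 37% in these data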;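 further: 0% = orexin A challenge wells and 100% = SB-334867-A antagonist wells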
CHO parental Ca: counter-screen: ATP calcium response change in parental CHO cells; parental CHO-K1, ATP-induced calcium, Fluo-8 fluorescence; inhibition, % at 5.6 µM; 330,000 compounds, 0.63% hits; AID 463079;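 active means inhibition above that plate's mean sample inhibition plus 3 SD, cut at about 26% in these data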;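 further: 0% = ATP-challenged DMSO wells and 100% = DMSO wells without ATP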
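Assay system: untransfected parental CHO cell line. Also added: ATP agonist challenge. Dosing: one dose, 5.6 µM nominal. Measured by: Fluo-8 fluorescence. Read-out: % inhibition. Benchmarks: ATP wells versus no-ATP DMSO wells. Repeats: no replicates.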
Active calls of the source: *; / = not tested or not shown.

SMILES	OX1R antag-1	CHO-K1 Ca ag	M1 PAM parental	CHO-K1 Ca antag	OX1R antag-2	CHO parental Ca
CN(C)CCOc1cccc(Cl)c1	8	19*	26	-5	-19	-8
Cc1onc(-c2ccccc2)c1-c1nnc(COC(=O)c2ccc(O)cc2)o1	/	8	4	-11	/	/
CCOc1ccccc1CNS(=O)(=O)c1ccc(-c2cnc(C3CC3)o2)cc1	45	13	-15	14	24	33*
CCCCn1c(N)c(N(CC(C)C)C(=O)c2ccc(S(=O)(=O)N3CCC(C)CC3)cc2)c(=O)[nH]c1=O	3	0	-17	8	-13	-3
COc1cccc(-c2nc(CS(=O)(=O)CC(=O)Nc3cccc(C(C)=O)c3)c(C)o2)c1	48*	3	9	-13	0	-32
CN(CCc1ccccc1)C(c1ccnc2ccccc12)c1nnnn1-c1ccc2c(c1)OCCO2 (centres undefined)	/	0	-7	26*	/	/
CN(Cc1ccco1)S(=O)(=O)c1nnc(NC(=O)c2cccc(Cl)c2)s1	28	7	-21	2	-4	29*
COc1ccc(NC(=O)c2ccccc2Oc2ccccc2)c(OC)c1	-3	0	36	-19	-45	-52
COc1ccc(CNC(=O)COC(=O)c2ccc(S(=O)(=O)NCc3ccco3)cc2)cc1	11	3	-11	-8	8	-4
COC(=O)C1C2CC(C(Br)C2Br)C1C(=O)O (centres undefined)	/	0	0	-2	/	/
Cc1cccc(OCCCCc2c(C)n[nH]c2C)c1C	22	7	18	-5	12	43*
CN(C(=O)C(Cl)Cl)C1CC2C=CC1C2 (centres undefined)	6	16*	21	-8	-5	2
COc1ccccc1CC(=O)Nc1ccc2c(c1)C(=O)NC2=O	17	1	21	6	0	4
COc1cc(CC(=O)Nc2sccc2C(N)=O)cc(OC)c1OC	35	4	18	2	5	-24
CCN(C(=O)CN1C(=O)COc2ccc(S(=O)(=O)N3CCCCCC3)cc21)c1cccc(C)c1	10	35*	24	-8	-5	-34
O=C(C1CCC(CNc2c(N3CCCCC3)c(=O)c2=O)CC1)N1CCCCC1 (centres undefined)	2	0	11	0	-1	-8
CCCc1cc(C(=O)Nc2ccc(CC)cc2)no1	28	0	-28	-6	-26	-6
COc1ccc(S(=O)(=O)N2CCC(C(=O)NCCN3CCOCC3)CC2)cc1	12	1	11	-16	-12	-4
Cc1ccc(N=Nc2ccc(O)c3ncccc23)cc1	21	1	29	-14	44	59*
Cc1ccc(S(=O)(=O)N2CCCc3ccccc32)cc1C	5	1	20	-10	-16	30*
CCOC(=O)N1CCN(CC(=O)Nc2ccc(F)c(F)c2F)CC1	6	0	10	-2	-1	-7
CC(NCC(O)COc1ccc2ccccc2c1)c1ccccc1 (centres undefined)	-9	16*	-14	10	-24	9
Cn1nnc(NC(=S)NC(=O)c2cccc3c(Cl)cccc23)n1	12	2	20	-5	-30	-9
COc1ccccc1NC(=S)N(Cc1ccccn1)Cc1ccccc1Cl	27	7	5	36*	-28	-13
Fc1ccccc1Cc1noc(CN2CCC(OCc3cccnc3)CC2)n1	16	1	7	-10	-25	-2
SMILES	OX1R antag-1	CHO-K1 Ca ag	M1 PAM parental	CHO-K1 Ca antag	OX1R antag-2	CHO parental Ca
COc1ccc(OC)c(S(=O)(=O)NCCCN2CCCC2=O)c1	6	1	-10	-6	4	4
COc1cc(/C=N\NC(=O)C2COc3ccccc3O2)cc(OC)c1O (centres undefined)	14	21*	16	-4	-10	-4
O=C(Cn1cnc2ccccc21)Nc1ccc(SC(F)F)cc1	30	8	5	17	18	46*
Cc1ccc2cccc(NC(=S)NC(=O)c3ccn(C)n3)c2n1	65*	1	-4	-13	0	-42
COC(=O)CC1C(=O)NCCN1C(=O)c1cc(OC)c(OC)cc1OC (centres undefined)	-6	1	9	-6	-15	30*
O=C(NCCCCc1ccccc1)c1cccc(NC(=O)C2CC2)c1	/	1	4	2	/	/
COc1ccc(NC(=O)C2Cc3c(-c4ccccc4Oc4ccccc4)ccnc3O2)cc1OC (centres undefined)	/	1	-5	6	/	/
CCC(=O)c1ccc(OCC(=O)OCC(=O)N(CCC#N)c2ccc3c(c2)OCCO3)cc1	2	11	-7	9	26	44*
O=C1CSC(=Nc2cccc(Cl)c2Cl)N1	3	1	13	-14	-12	-1
CCCCNc1c(-c2ccc(SC3CCCCC3)cc2)nc2ccccn12	31	0	-5	-10	41	80*
CCC1CCCCN1S(=O)(=O)c1ccc(-n2cnnn2)c(C)c1 (centres undefined)	7	3	-7	-1	-12	-6
CC(C)N1CCC(=O)NC1=O	/	-1	12	-7	/	/
COc1c[nH]n(-c2ccccc2)c(=O)c1=O	13	0	3	-10	6	-2
CCOc1ccc(NC(=O)COC(=O)c2cc(=O)c3ccccc3o2)cc1	0	0	16	-18	11	-6
CN(C)/C=N/c1nc2nccc(-c3cccc(Cl)c3)n2n1	16	21*	9	6	-21	0
COCCNC(=O)c1cn(C)c2ccc(S(=O)(=O)N3CCCCC3)cc2c1=O	-1	0	2	-11	-23	-5
CN1CCN(Cn2cc(/C=C/C(=O)c3ccccc3)c3ccccc32)CC1	40*	2	13	-35	14	-13
CC(SCc1ccccc1)C(=O)Nc1ccc(F)cc1 (centres undefined)	26	1	15	-13	-23	-11
COc1ccc(C2c3[nH]c4ccccc4c3CCN2C(=O)c2cn3ccccc3n2)c(F)c1 (centres undefined)	20	0	-16	27*	-3	-26
N#C/C(=C\c1ccc(Cl)cc1)C(=O)Nc1cccnc1	10	0	-5	4	-4	7
CCn1c(SCc2nc(CC(=O)Nc3ccccc3OC)no2)nnc1-c1cccs1	70*	4	15	4	-6	-16
CCOC(=O)c1ccc(NC(=O)CCc2nc(-c3ccc(C)cc3)no2)cc1	14	5	18	6	0	33*
